Converted amounts (≈) assume the structure as drawn.
Tests used:
Adenosine receptor A2a [1] = target: T1, Adenosine receptor A2a (Homo sapiens, UniProt P29274); assay: Displacement of [3H]ZM241385 from human cloned adenosine A2A receptor expressed in human HeLa cells; type: cell-based
HeLa = assay: Selectivity index, ratio of Ki for human cloned adenosine A2A receptor expressed in human HeLa cells to Ki for human cloned adenosine A2B receptor expressed in HEK293 cells; type: cell-based
Summary of the method: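 SI is the ratio of Ki values. […] A1 in CHO cells: [3H]DPCPX 2 nM. A2A in HeLa cells: [3H]ZM241385 3 nM. A2B in HEK-293 cells: [3H]DPCPX 25 nM. A3 in HeLa cells: [3H]NECA 30 nM. Filtration and scintillation counting.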

Adenosine receptor A2b = target: T2, Adenosine receptor A2b (Homo sapiens, UniProt P29275); assay: Displacement of [3H]DPCPX from human cloned adenosine A2B receptor expressed in HEK293 cells; type: cell-based
T2 sequence (P29275 whole entry): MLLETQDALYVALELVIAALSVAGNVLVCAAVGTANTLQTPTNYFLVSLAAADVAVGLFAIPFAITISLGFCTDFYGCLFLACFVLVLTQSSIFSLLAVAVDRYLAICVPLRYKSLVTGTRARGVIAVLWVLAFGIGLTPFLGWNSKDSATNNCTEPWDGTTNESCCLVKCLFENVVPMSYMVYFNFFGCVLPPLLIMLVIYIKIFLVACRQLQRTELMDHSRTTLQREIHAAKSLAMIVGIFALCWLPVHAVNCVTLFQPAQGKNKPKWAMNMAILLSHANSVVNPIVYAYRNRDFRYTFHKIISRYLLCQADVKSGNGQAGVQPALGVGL

[2] = Solubility in 50 mM Tris/HCl buffer at pH 7.4 by turbidimetric method; type: physicochemical
Summary of the method: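 DMSO stock added stepwise (about 14 additions) to 50 mM Tris/HCl pH 7.4 at room temperature, final DMSO below 5%; precipitation detected as UV absorbance rise at 600–800 nm; solubility limit from bilinear fit of absorbance versus DMSO.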

[3] = Methanol-water partition coefficient, log K by RP-HPLC; type: physicochemical
Summary of the method: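 Reverse-phase HPLC with water–methanol 40/60 (v/v) mobile phase at 1.0 ml/min; dead time from KI in methanol; retention times in minutes; log k from capacity factor taken as lipophilicity index.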

Adenosine receptor A2a [4] = target: T1, Adenosine receptor A2a; assay: Displacement of [3H]ZM241385 from human cloned adenosine A2A receptor expressed in human HeLa cells at 1 uM; type: cell-based
Summary of the method: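 HeLa membranes (10 µg) in 50 mM Tris–HCl, 1 mM EDTA, 10 mM MgCl2, 2 U/mL adenosine deaminase, pH 7.4; 3 nM [3H]ZM241385, 25 °C; NECA for nonspecific binding; filtration with 4× ice-cold washes, scintillation counting; percent radioligand displacement at 1 µM.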

Adenosine receptor A3 [5] = target: T3, Adenosine receptor A3 (Homo sapiens, UniProt P0DMS8); assay: Displacement of [3H]NECA from human cloned adenosine A3 receptor expressed in human HeLa cells at 1 uM; type: cell-based
T3 sequence (P0DMS8 whole entry): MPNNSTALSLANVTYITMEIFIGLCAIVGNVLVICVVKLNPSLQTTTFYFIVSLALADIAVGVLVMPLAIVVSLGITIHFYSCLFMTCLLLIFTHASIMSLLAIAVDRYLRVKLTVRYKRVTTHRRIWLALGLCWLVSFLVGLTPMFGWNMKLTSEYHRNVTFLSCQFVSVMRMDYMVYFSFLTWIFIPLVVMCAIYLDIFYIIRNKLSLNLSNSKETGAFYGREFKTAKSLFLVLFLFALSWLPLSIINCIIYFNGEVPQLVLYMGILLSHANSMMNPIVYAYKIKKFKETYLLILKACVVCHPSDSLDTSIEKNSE

Adenosine receptor A1 = target: T4, Adenosine receptor A1 (Homo sapiens, UniProt P30542); assay: Displacement of [3H]DPCPX from human cloned adenosine A1 receptor expressed in CHO cells; type: cell-based
T4 sequence (P30542 whole entry): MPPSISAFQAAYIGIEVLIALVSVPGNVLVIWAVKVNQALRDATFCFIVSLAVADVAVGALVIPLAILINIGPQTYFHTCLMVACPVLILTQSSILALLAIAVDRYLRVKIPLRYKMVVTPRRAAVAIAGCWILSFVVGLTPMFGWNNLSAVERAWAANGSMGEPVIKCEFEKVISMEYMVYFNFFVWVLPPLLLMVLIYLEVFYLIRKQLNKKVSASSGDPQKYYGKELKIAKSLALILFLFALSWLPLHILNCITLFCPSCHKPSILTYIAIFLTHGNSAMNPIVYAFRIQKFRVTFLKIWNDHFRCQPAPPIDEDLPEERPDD

Adenosine receptor A3 [6] = target: T3, Adenosine receptor A3; assay: Displacement of [3H]NECA from human cloned adenosine A3 receptor expressed in human HeLa cells; type: cell-based

T1 sequence (P29274 whole entry): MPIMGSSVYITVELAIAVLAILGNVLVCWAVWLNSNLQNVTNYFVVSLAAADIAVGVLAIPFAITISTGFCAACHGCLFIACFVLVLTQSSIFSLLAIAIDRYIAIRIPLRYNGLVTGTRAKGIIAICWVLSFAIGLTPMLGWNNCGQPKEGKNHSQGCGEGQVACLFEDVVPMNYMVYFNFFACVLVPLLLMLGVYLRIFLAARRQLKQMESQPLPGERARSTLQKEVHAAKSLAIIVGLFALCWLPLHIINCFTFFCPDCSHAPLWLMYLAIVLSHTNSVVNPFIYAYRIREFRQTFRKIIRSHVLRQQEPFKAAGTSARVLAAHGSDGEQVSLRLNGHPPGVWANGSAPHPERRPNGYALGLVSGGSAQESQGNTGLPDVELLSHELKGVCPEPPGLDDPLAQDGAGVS

| Compound | Ki (Adenosine receptor A2a [1]) [nM] | Ratio Ki (HeLa) | Ki (Adenosine receptor A2b) [nM] | solubility kinetic [2] [µg/mL] | log K [3] | inhibition (Adenosine receptor A2a [4]) [%] | inhibition (Adenosine receptor A3 [5]) [%] | Ki (Adenosine receptor A1) [nM] | Ki (Adenosine receptor A3 [6]) [nM] |
| --- | --- | --- | --- | --- | --- | --- | --- | --- | --- |
| CCCn1c(=O)c2c(cc(-c3ccc(C)cc3)n2O)n(CCC)c1=O | 398 | 0.66 | 589 | – | – | – | – | – | – |
| CCCn1c(=O)c2[nH]c(-c3ccc(C)cc3)c(O)c2n(CCC)c1=O | 89 | 1 | 89 | 30 (≈ 87.9 µM) | 0.83 | – | – | – | – |
| Cn1c(=O)c2c(cc(-c3ccccc3)n2O)n(C)c1=O | – | – | 1660 | – | – | 12 | – | – | – |
| CCCn1c(=O)c2[nH]c(-c3ccc(O)cc3)cc2n(CCC)c1=O | 48 | 1.1 | 44 | – | – | – | – | – | – |
| CCCn1c(=O)c2[nH]c(-c3ccc(OCC(=O)N4CCN(Cc5ccccc5)CC4)cc3)cc2n(CCC)c1=O | – | 42 | – | 2 (≈ 3.68 µM) | 0.93 | – | 5 | 43 | – |
| CCCn1c(=O)c2[nH]c(-c3ccc(OC)cc3)c(O)c2n(CCC)c1=O | 148 | 6.2 | 24 | 120 (≈ 336 µM) | 0.51 | – | – | – | – |
| Cn1c(=O)c2[nH]c(-c3ccccc3)cc2n(C)c1=O | 479 | 2.6 | 182 | – | – | – | – | – | – |
| CCCn1c(=O)c2[nH]c(-c3ccco3)c(O)c2n(CCC)c1=O | 104 | 4.5 | 23 | – | – | – | – | – | – |
| CCCn1c(=O)c2c(cc(-c3ccc(OC)cc3)n2O)n(CCC)c1=O | 631 | 1.3 | 479 | – | – | – | – | – | – |
| CCCn1c(=O)c2[nH]c(-c3ccc(OCC(=O)Nc4ccc(Br)cc4)cc3)cc2n(CCC)c1=O | – | 14 | – | – | – | – | – | 21 | 199 |
| CCCn1c(=O)c2[nH]c(-c3ccc(N)cc3)cc2n(CCC)c1=O | 162 | 18.2 | 8.9 | 6 (≈ 18.4 µM) | 1.21 | – | – | – | – |
| CCCn1c(=O)c2[nH]c(-c3ccc(S(C)(=O)=O)cc3)c(O)c2n(CCC)c1=O | 28 | 4.3 | 6.5 | – | – | – | – | 63 | 295 |
| CCCn1c(=O)c2c(cc(-c3ccccc3)n2O)n(CCC)c1=O | – | – | 676 | – | – | 32 | 30 | 25 | – |
| Cc1ccc(-c2[nH]c3c(=O)n(C)c(=O)n(C)c3c2O)cc1 | 2450 | 4.8 | 513 | – | – | – | – | – | – |
| CCCn1c(=O)c2[nH]c(-c3ccc([N+](=O)[O-])cc3)c(O)c2n(CCC)c1=O | 145 | 2.9 | 50 | – | – | – | – | – | – |
| Cc1ccc(-c2cc3c(c(=O)n(C)c(=O)n3C)n2O)cc1 | – | – | 2240 | – | – | 8 | – | – | – |

| Compound | Ki (Adenosine receptor A2a [1]) [nM] | Ratio Ki (HeLa) | Ki (Adenosine receptor A2b) [nM] | solubility kinetic [2] [µg/mL] | log K [3] | inhibition (Adenosine receptor A2a [4]) [%] | inhibition (Adenosine receptor A3 [5]) [%] | Ki (Adenosine receptor A1) [nM] | Ki (Adenosine receptor A3 [6]) [nM] |
| --- | --- | --- | --- | --- | --- | --- | --- | --- | --- |
| CCCn1c(=O)c2[nH]c(-c3ccc(O)cc3)c(O)c2n(CCC)c1=O | 118 | 10.7 | 11 | – | – | – | – | – | – |
| CCCn1c(=O)c2[nH]c(-c3ccc(C)cc3)cc2n(CCC)c1=O | 631 | 3.2 | 199 | 6 (≈ 18.4 µM) | 0.97 | – | – | – | – |
| CCCn1c(=O)c2[nH]c(-c3ccc(C(C)=O)cc3)c(O)c2n(CCC)c1=O | 324 | 4.6 | 71 | – | – | – | – | – | – |
| CCCn1c(=O)c2[nH]c(-c3ccco3)c(OS(=O)(=O)O)c2n(CCC)c1=O | 408 | 11.7 | 35 | – | – | – | – | – | – |
| CCCn1c(=O)c2c(cc(-c3ccc(O)cc3)n2O)n(CCC)c1=O | 102 | 0.89 | 115 | – | – | – | – | – | – |
| CCCn1c(=O)c2[nH]c(-c3ccccc3)c(O)c2n(CCC)c1=O | 50 | 0.93 | 54 | – | – | – | – | 83 | 182 |
| CCCn1c(=O)c2c(cc(-c3ccc(N)cc3)n2O)n(CCC)c1=O | 240 | 1.5 | 155 | – | – | – | – | – | – |
| Cn1c(=O)c2[nH]c(-c3ccc(S(C)(=O)=O)cc3)c(O)c2n(C)c1=O | 692 | 10.2 | 68 | – | – | – | – | – | – |
| CCCn1c(=O)c2[nH]c(-c3ccc(N)cc3)c(O)c2n(CCC)c1=O | 166 | 8.7 | 19 | 30 (≈ 87.6 µM) | 0.96 | – | – | – | – |
| CCCn1c(=O)c2[nH]c(-c3ccc(C(=O)O)cc3)c(O)c2n(CCC)c1=O | 933 | 2.8 | 338 | – | – | – | – | – | – |
| CCCn1c(=O)c2[nH]c(-c3ccc(S(C)(=O)=O)cc3)c(O)c2n(C)c1=O | 468 | 7.3 | 64 | – | – | – | 7 | 240 | – |
| Cn1c(=O)c2[nH]c(-c3ccccc3)c(O)c2n(C)c1=O | 1470 | 5.1 | 288 | – | – | – | – | – | – |
| CCCn1c(=O)c2[nH]c(-c3ccc(OC)cc3)cc2n(CCC)c1=O | 199 | 0.41 | 490 | 28 (≈ 82 µM) | 0.71 | – | – | – | – |
| CCCn1c(=O)c2[nH]c(-c3ccccc3)cc2n(CCC)c1=O | 646 | 2.8 | 229 | – | – | – | – | 34 | 96 |
| Cc1ccc(-c2cc3c([nH]2)c(=O)n(C)c(=O)n3C)cc1 | 126 | 0.28 | 457 | – | – | – | – | – | – |

Reference: ChEMBL document CHEMBL1142545, “1,3-Dialkyl-8-(hetero)aryl-9-OH-9-deazaxanthines as potent A2B adenosine receptor antagonists: design, synthesis, structure-affinity and structure-selectivity relationships” (Bioorg Med Chem, 2008)
